# ChEMBL document CHEMBL4007513, “Synthesis and Biological Evaluation of the First Triple Inhibitors of Human Topoisomerase 1, Tyrosyl-DNA Phosphodiesterase 1 (Tdp1), and Tyrosyl-DNA Phosphodiesterase 2 (Tdp2)” (J Med Chem, 2017)
# Activity calls are given as the source filed them. The rule behind the calls is not given here.
# Tests used:
# SN12C = test: Cytotoxicity against human SN12C cells after 48 hrs by SRB assay; assay type: functional
# Summary of the method: (§1)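 NCI-60 human cancer cell line screen. Five-concentration testing across 0.01 to 100 μM, done only for compounds selected from a one-concentration preliminary test. Read-out was GI50.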
# MCF7 = test: Cytotoxicity against human MCF7 cells after 48 hrs by SRB assay; assay type: functional; conditions: for GI50: MCF7, 48 h; summary of the method: as §1
# UACC-62 = test: Cytotoxicity against human UACC62 cells after 48 hrs by SRB assay; assay type: functional; conditions: for GI50: UACC-62, 48 h; summary of the method: as §1
# HOP-62 = test: Cytotoxicity against human HOP62 cells after 48 hrs by SRB assay; assay type: functional; conditions: for GI50: HOP-62, 48 h; summary of the method: as §1
# [1] = target: T1, Tyrosyl-DNA phosphodiesterase 2 (Homo sapiens) (UniProt O95551); test: (§2) Inhibition of recombinant human Tdp2 assessed as decrease in alpha 32P-cordycepin-3'-labeled DNA breaks after 15 mins by PAGE analysis
# T1 sequence (whole entry): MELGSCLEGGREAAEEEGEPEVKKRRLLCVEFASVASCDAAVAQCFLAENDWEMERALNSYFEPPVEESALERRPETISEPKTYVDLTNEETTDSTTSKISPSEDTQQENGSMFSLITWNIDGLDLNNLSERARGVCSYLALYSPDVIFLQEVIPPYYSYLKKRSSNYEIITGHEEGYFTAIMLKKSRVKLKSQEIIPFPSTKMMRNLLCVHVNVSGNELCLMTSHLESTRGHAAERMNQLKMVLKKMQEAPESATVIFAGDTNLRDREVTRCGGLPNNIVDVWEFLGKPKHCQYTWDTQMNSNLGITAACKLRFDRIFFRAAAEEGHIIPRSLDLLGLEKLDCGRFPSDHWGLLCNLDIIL
# Summary of the method: (§3)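 The substrate was the 18-mer single-stranded TY18 oligo, α32P-cordycepin-3′-labeled, at 1 nM, with 25 pM recombinant human Tdp2. Products were run on 16% denaturing PAGE.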
# [2] = target: T2, Tyrosyl-DNA phosphodiesterase 2 (Homo sapiens, UniProt O95551); test: as §2; summary of the method: as §3
# T2 sequence (O95551 whole entry): T1 sequence (whole entry)
# SF-539 = test: Cytotoxicity against human SF539 cells after 48 hrs by SRB assay; assay type: functional; conditions: for GI50: SF-539, 48 h; summary of the method: as §1
# [3] = target: Tyrosyl-DNA phosphodiesterase 1 (Homo sapiens, UniProt Q9NUW8); test: Inhibition of recombinant Tdp1 (unknown origin) assessed as decrease in hydrolysis of phosphodiester linkage between tyrosine residue and the 3' end of 5'-[32P]-DNA after 15 mins by PAGE analysis
# Summary of the method: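 The substrate was 5′-32P single-stranded oligo N14Y carrying a 3′-phosphotyrosine, at 1 nM, with 10 pM recombinant Tdp1. Products were run on 16% denaturing PAGE with phosphorimaging.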
# CCRF-CEM = test: Induction of DNA damage in human CCRF-CEM cells assessed as formation of gamma-H2AX foci at 100 to 1000 nM after 2 hrs by DAPI staining-based confocal microscopy; assay type: functional, cell-based
# Summary of the method: (§4)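 Freshly purified human PBMCs (from healthy donors) or CCRF-CEM leukemia cells were used at 2 mil/mL in RPMI 1640 with 10% FBS, penicillin and streptomycin. Cells were dosed at 100 nM and 1 μM for 2 h at 37 °C. They were then fixed in 2% paraformaldehyde, cytospun and blocked in 5% BSA. Staining used anti-γ-H2AX with an Alexa 488 secondary and DAPI, and foci were imaged by confocal microscopy.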
# PBMC = test: Induction of DNA damage in human PBMC assessed as formation of gamma-H2AX foci at 100 to 1000 nM after 2 hrs by DAPI staining-based confocal microscopy; assay type: cell-based; conditions: 1 µM; summary of the method: as §4
# [4] = target: T3, DNA topoisomerase 1 (Homo sapiens) (UniProt P11387); test: Inhibition of recombinant Top1 (unknown origin) assessed as increase in [32P]-DNA breaks after 20 mins by PAGE analysis
# T3 sequence (whole entry): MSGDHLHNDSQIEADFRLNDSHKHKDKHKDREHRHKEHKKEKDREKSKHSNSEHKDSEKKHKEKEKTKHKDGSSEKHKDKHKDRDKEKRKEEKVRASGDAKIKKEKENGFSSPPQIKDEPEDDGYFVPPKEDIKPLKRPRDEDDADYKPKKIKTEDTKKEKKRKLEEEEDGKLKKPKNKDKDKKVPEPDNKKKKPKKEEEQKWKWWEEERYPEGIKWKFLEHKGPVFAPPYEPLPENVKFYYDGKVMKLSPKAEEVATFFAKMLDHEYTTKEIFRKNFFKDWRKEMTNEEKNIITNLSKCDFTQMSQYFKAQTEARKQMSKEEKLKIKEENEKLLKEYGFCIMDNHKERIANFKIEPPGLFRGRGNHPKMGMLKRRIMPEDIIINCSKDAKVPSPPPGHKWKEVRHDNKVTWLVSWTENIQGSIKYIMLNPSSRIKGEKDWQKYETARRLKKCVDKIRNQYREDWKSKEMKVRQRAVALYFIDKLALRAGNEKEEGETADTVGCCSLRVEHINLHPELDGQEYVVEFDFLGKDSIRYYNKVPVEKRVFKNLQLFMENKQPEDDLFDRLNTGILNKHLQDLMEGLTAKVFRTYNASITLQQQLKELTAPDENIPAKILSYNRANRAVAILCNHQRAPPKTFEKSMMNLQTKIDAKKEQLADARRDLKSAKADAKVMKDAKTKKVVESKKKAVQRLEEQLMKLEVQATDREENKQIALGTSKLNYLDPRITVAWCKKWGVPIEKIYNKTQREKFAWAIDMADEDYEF
# Summary of the method: (§5)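 The substrate was a 3′-32P 117-bp oligonucleotide holding Top1 cleavage sites, at about 2 nM, with recombinant Top1. Compounds were tested at 0.1, 1.0, 10 and 100 μM. Reactions were stopped with 0.5% SDS and run on 20% denaturing PAGE.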
# OVCAR-3 = test: Cytotoxicity against human OVCAR3 cells after 48 hrs by SRB assay; assay type: functional; conditions: for GI50: OVCAR-3, 48 h; summary of the method: as §1
# [5] = target: T3, DNA topoisomerase 1 (Homo sapiens); test: Inhibition of recombinant Top1 (unknown origin) assessed as increase in [32P]-DNA breaks at 0.1 to 100 uM after 20 mins by PAGE analysis; summary of the method: as §5
# Sequence of Tyrosyl-DNA phosphodiesterase 1 (Q9NUW8 whole entry): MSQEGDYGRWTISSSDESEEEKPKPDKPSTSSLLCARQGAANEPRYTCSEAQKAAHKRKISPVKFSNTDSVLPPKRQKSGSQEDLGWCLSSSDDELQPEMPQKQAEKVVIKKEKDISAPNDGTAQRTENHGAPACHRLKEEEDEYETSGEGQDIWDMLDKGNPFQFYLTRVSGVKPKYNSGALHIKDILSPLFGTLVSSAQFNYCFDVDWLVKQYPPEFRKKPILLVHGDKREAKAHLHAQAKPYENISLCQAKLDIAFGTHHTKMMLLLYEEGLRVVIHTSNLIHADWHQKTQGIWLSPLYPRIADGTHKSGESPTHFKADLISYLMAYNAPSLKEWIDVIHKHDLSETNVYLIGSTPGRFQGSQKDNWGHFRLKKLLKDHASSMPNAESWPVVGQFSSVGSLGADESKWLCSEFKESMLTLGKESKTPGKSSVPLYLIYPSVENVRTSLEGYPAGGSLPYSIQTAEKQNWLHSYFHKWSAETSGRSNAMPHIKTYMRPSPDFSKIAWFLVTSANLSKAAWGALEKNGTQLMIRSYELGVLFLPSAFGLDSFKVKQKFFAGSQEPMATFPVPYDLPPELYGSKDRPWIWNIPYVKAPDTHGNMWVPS
Compound,Activity (SN12C),Activity (MCF7),Activity (UACC-62),Activity (HOP-62),inhibition [1],IC50 [2] [µM],Activity (SF-539),IC50 [3] [µM],inhibition [3],Activity (CCRF-CEM),Activity (PBMC),inhibition [4],Activity (OVCAR-3),GI50 (SN12C) [µM],inhibition [5],GI50 (MCF7) [µM],GI50 (UACC-62) [µM],GI50 (HOP-62) [µM],GI50 (SF-539) [µM],GI50 (OVCAR-3) [µM]
COc1cnc2c(c1)C(=O)c1c-2n(CCCN2CCC(N)CC2)c(=O)c2cc([N+](=O)[O-])ccc12,inactive,inactive,inactive,inactive,Dose-dependent effect,1 to 12,inactive,1 to 12,Dose-dependent effect,Active,Non-Toxic,Active,inactive,,,,,,,
CCNCCCn1c2c(c3ccc([N+](=O)[O-])cc3c1=O)C(=O)c1cc(OC)cnc1-2,,,,,Dose-dependent effect,37 to 111,,1 to 12,Dose-dependent effect,Active,Non-Toxic,,,0.053,Active,0.019,0.027,0.107,0.07,0.062
COc1cnc2c(c1)C(=O)c1c-2n(CCCN2CCNCC2)c(=O)c2cc([N+](=O)[O-])ccc12,,,,,Dose-dependent effect,37 to 111,,12 to 37,Dose-dependent effect,,,Active,,0.23,,0.036,0.175,0.065,0.355,1.19
COc1cnc2c(c1)C(=O)c1c-2n(CCCBr)c(=O)c2cc([N+](=O)[O-])ccc12,,,,,Dose-dependent effect,37 to 111,,12 to 37,Dose-dependent effect,,,Active,,0.269,,0.046,0.082,0.058,0.279,0.248
COc1cnc2c(c1)C(=O)c1c-2n(CCCN2CCCC2)c(=O)c2cc([N+](=O)[O-])ccc12,,,,,Dose-dependent effect,37 to 111,,1 to 12,Dose-dependent effect,,,Active,,0.036,,< 0.01,0.015,< 0.01,0.031,0.059
CC[C@@]1(O)C(=O)OCc2c1cc1n(c2=O)Cc2cc3ccccc3nc2-1 [CAMPTOTHECIN],,,,,,,,,,Active,Non-Toxic,,,,,0.013,< 0.01,< 0.01,< 0.01,
COc1cnc2c(c1)C(=O)c1c-2n(CCCN2CCN(CCO)CC2)c(=O)c2cc([N+](=O)[O-])ccc12,,,,,Dose-dependent effect,> 111,,> 111,Dose-dependent effect,,,Active,,,,0.142,1.22,2.76,1.7,1.46
COc1cnc2c(c1)C(=O)c1c-2n(CCCN2CCN(C)CC2)c(=O)c2cc([N+](=O)[O-])ccc12,,,,,Dose-dependent effect,12 to 37,,12 to 37,Dose-dependent effect,,,Active,,0.214,,0.016,0.183,0.081,0.191,0.171
CNCCCn1c2c(c3ccc([N+](=O)[O-])cc3c1=O)C(=O)c1cc(OC)cnc1-2,,,,,Dose-dependent effect,37 to 111,,1 to 12,Dose-dependent effect,,,Active,,0.046,,1.06,0.02,0.03,0.051,0.174
COc1cnc2c(c1)C(=O)c1c-2n(CCCNCCN2CCOCC2)c(=O)c2cc([N+](=O)[O-])ccc12,,,,,Dose-dependent effect,37 to 111,,12 to 37,Dose-dependent effect,,,,,0.08,Active,0.032,0.044,0.15,0.311,0.315
COc1cnc2c(c1)C(=O)c1c-2n(CCCNC(C)C)c(=O)c2cc([N+](=O)[O-])ccc12,,,,,Dose-dependent effect,37 to 111,,12 to 37,Dose-dependent effect,Active,Non-Toxic,,,0.039,Active,0.012,0.019,0.085,0.051,0.082
